Results: PMC11904594 (Current Research in Microbial Sciences, 2025)
In brackets after ≈: the same amount, converted by molar mass.

Experiments:
[1] = system: P. aeruginosa ATCC 27,853; test: MIC, broth microdilution; format: cell-based, Pseudomonas aeruginosa; details: MHB II, 10^6 CFU/ml, 37 °C, 24 h, triplicate
In short: (§1)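 Broth microdilution per CLSI. Strains were freshly plated on LB agar from glycerol stocks; the colistin-resistant lpxD mutant was plated on LB with 10 µg/ml colistin. Inoculum was 10^6 CFU/ml in Mueller Hinton broth II with two-fold dilutions of test compound from 100 to 0.10 µg/ml, incubated at 37 °C for 24 h. MIC was the lowest concentration with no growth.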

[2] = system: P. aeruginosa ATCC 27,853; test: Minimum bactericidal concentration; format: cell-based, Pseudomonas aeruginosa; details: lowest concentration reducing at least 99.9 % of growth, plated on LB, 37 °C, 24 h, triplicate
K. pneumoniae CG258 [3] = test: Time-kill assay; format: cell-based, Klebsiella pneumoniae; details: 24 h
In short: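 Broth without compound was the growth control. Samples taken at 0, 3, 6 and 24 h were diluted and plated on MH II agar for CFU counts. Each curve was run at least in duplicate.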

A. baumannii Ab-1 [4] = test: Minimum bactericidal concentration; format: cell-based, Acinetobacter baumannii; details: lowest concentration reducing at least 99.9 % of growth, plated on LB, 37 °C, 24 h, triplicate
erythrocytes = details: percent hemolysis at 150 μM (table footnote); ref Oddo et al., 2016; cited from earlier work
E. coli ATCC 25,922 [5] = test: Minimum bactericidal concentration; format: cell-based, Escherichia coli; details: lowest concentration reducing at least 99.9 % of growth, plated on LB, 37 °C, 24 h, triplicate
K. pneumoniae CG258 [6] = test: MIC, broth microdilution; format: cell-based, Klebsiella pneumoniae; details: MHB II, 10^6 CFU/ml, 37 °C, 24 h, triplicate
In short: as §1

E. coli ESBL 1057.1 [7] = test: Minimum bactericidal concentration; format: cell-based, Escherichia coli; details: lowest concentration reducing at least 99.9 % of growth, plated on LB, 37 °C, 24 h, triplicate
E. coli ESBL 1057.1 [8] = test: MIC, broth microdilution; format: cell-based, Escherichia coli; details: MHB II, 10^6 CFU/ml, 37 °C, 24 h, triplicate
In short: as §1

S. aureus MRSA USA 300 [9] = test: MIC, broth microdilution; format: cell-based, Staphylococcus aureus; details: MHB II, 10^6 CFU/ml, 37 °C, 24 h, triplicate
In short: as §1

[10] = system: K. pneumoniae ATCC 43,816; test: Minimum bactericidal concentration; format: cell-based, Klebsiella pneumoniae; details: lowest concentration reducing at least 99.9 % of growth, plated on LB, 37 °C, 24 h, triplicate
A. baumannii IB010 [11] = test: MIC, broth microdilution; format: cell-based, Acinetobacter baumannii; details: MHB II, 10^6 CFU/ml, 37 °C, 24 h, triplicate
In short: as §1

S. aureus ATCC 29,213 [12] = test: Minimum bactericidal concentration; format: cell-based, Staphylococcus aureus; details: lowest concentration reducing at least 99.9 % of growth, plated on LB, 37 °C, 24 h, triplicate
P. aeruginosa (ST175–1) [13] = test: Minimum bactericidal concentration; format: cell-based, Pseudomonas aeruginosa; details: lowest concentration reducing at least 99.9 % of growth, plated on LB, 37 °C, 24 h, triplicate
[14] = system: K. pneumoniae ATCC 43,816; test: MIC, broth microdilution; format: cell-based, Klebsiella pneumoniae; details: MHB II, 10^6 CFU/ml, 37 °C, 24 h, triplicate
In short: as §1

[15] = system: 11 bacterial strains (S. aureus, P. aeruginosa, A. baumannii, K. pneumoniae, E. coli); test: Antimicrobial activity screening, summary over groups of strains; format: cell-based; details: 50 µg/ml screen; all strains, Gram-negative and Gram-positive
A. baumannii ATCC 19,606 [16] = test: Minimum bactericidal concentration; format: cell-based, Acinetobacter baumannii; details: lowest concentration reducing at least 99.9 % of growth, plated on LB, 37 °C, 24 h, triplicate
K. pneumoniae CG258 [17] = test: Minimum bactericidal concentration; format: cell-based, Klebsiella pneumoniae; details: lowest concentration reducing at least 99.9 % of growth, plated on LB, 37 °C, 24 h, triplicate
A. baumannii Ab-1 [18] = test: MIC, broth microdilution; format: cell-based, Acinetobacter baumannii; details: MHB II, 10^6 CFU/ml, 37 °C, 24 h, triplicate
In short: as §1

S. aureus ATCC 29,213 [19] = test: MIC, broth microdilution; format: cell-based, Staphylococcus aureus; details: MHB II, 10^6 CFU/ml, 37 °C, 24 h, triplicate
In short: as §1

E. coli ATCC 25,922 [20] = test: MIC, broth microdilution; format: cell-based, Escherichia coli; details: MHB II, 10^6 CFU/ml, 37 °C, 24 h, triplicate
In short: as §1

P. aeruginosa (ST175–1) [21] = test: MIC, broth microdilution; format: cell-based, Pseudomonas aeruginosa; details: MHB II, 10^6 CFU/ml, 37 °C, 24 h, triplicate
In short: as §1

S. aureus MRSA USA 300 [22] = test: Minimum bactericidal concentration; format: cell-based, Staphylococcus aureus; details: lowest concentration reducing at least 99.9 % of growth, plated on LB, 37 °C, 24 h, triplicate
[23] = system: Galleria mellonella larvae; test: In vivo toxicity in Galleria mellonella larvae; details: G. mellonella larvae, 50 µg/larvae (10 μl of 5 mg/ml), 30 °C, N=10 per group
In short: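 Sixth-instar Galleria mellonella larvae (200–300 mg) were held in sawdust at 4 °C until use. Groups of ten were injected with 10 μl of test compound, colistin or 0.9 % NaCl saline control into the second rear proleg, then kept at 30 °C.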

A. baumannii IB010 [24] = test: Minimum bactericidal concentration; format: cell-based, Acinetobacter baumannii; details: lowest concentration reducing at least 99.9 % of growth, plated on LB, 37 °C, 24 h, triplicate
A. baumannii ATCC 19,606 [25] = test: MIC, broth microdilution; format: cell-based, Acinetobacter baumannii; details: MHB II, 10^6 CFU/ml, 37 °C, 24 h, triplicate
In short: as §1

In the case of CC[C@@H](C)[C@@H](NC(=O)[C@@H](CCCCN)NC(=O)[C@@H](CCCCN)NC(=O)[C@@H](Cc1ccccc1)NC(=O)[C@@H](CC(C)C)NC(=O)[C@@H](CCCCN)NC(=O)[C@H](N)CCCCN)C(=O)N[C@H](CC(C)C)C(=O)N[C@H](CCCNC(=N)N)C(=O)N[C@H](Cc1ccc(O)cc1)C(=O)N[C@H](CC(C)C)C(N)=O [BP607, reference compound], the MIC [1] is reported as 25 µg/mL (≈ 17.3 µM), the MBC [2] is reported as 25 µg/mL (≈ 17.3 µM) and the “bactericidal activity in time-kill assay” value (K. pneumoniae CG258 [3]; peptide at 2× MIC) is reported as “bactericidal”. For the same molecule, the “bactericidal activity in time-kill assay” value (K. pneumoniae CG258 [3]; peptide at the MIC) was “maintained this bactericidal effect”, the MBC (A. baumannii Ab-1 [4]) was 6.25 µg/mL (≈ 4.31 µM) and the Hemolysis (erythrocytes) was 42%. The MBC (E. coli ATCC 25,922 [5]) was 6.25 µg/mL (≈ 4.31 µM), the MIC (K. pneumoniae CG258 [6]) was 12.5 µg/mL (≈ 8.63 µM) and the MBC (E. coli ESBL 1057.1 [7]) was 12.5 µg/mL (≈ 8.63 µM). It also gave an MIC (E. coli ESBL 1057.1 [8]) of 12.5 µg/mL (≈ 8.63 µM), an MIC (S. aureus MRSA USA 300 [9]) of 50 µg/mL (≈ 34.5 µM) and an MBC [10] of 12.5 µg/mL (≈ 8.63 µM). It also gave an MIC (A. baumannii IB010 [11]) of 25 µg/mL (≈ 17.3 µM), an MBC (S. aureus ATCC 29,213 [12]) of 50 µg/mL (≈ 34.5 µM) and an MBC (P. aeruginosa (ST175–1) [13]) of 100 µg/mL (≈ 69 µM). The MIC [14] was 12.5 µg/mL (≈ 8.63 µM), the “growth inhibition of all the strains” value [15] was “≈ 90%” and the MBC (A. baumannii ATCC 19,606 [16]) was 6.25 µg/mL (≈ 4.31 µM). The MBC (K. pneumoniae CG258 [17]) was 12.5 µg/mL (≈ 8.63 µM), the MIC (A. baumannii Ab-1 [18]) was 6.25 µg/mL (≈ 4.31 µM) and the MIC (S. aureus ATCC 29,213 [19]) was 50 µg/mL (≈ 34.5 µM). It also gave an MIC (E. coli ATCC 25,922 [20]) of 6.25 µg/mL (≈ 4.31 µM), an MIC (P. aeruginosa (ST175–1) [21]) of 50 µg/mL (≈ 34.5 µM) and an MBC (S. aureus MRSA USA 300 [22]) of 50 µg/mL (≈ 34.5 µM). The “mortality after 24h” value [23] was 80%, the MBC (A. baumannii IB010 [24]) was 50 µg/mL (≈ 34.5 µM) and the MIC (A. baumannii ATCC 19,606 [25]) was 3.13 µg/mL (≈ 2.16 µM).
